Experimental data reported in ChEMBL document CHEMBL2086341, “COX inhibitors Indomethacin and Sulindac derivatives as antiproliferative agents: synthesis, biological evaluation, and mechanism investigation” (Eur J Med Chem, 2012).
Active and inactive are the calls of the source. No cut-off for these calls is given here.

Tests used:
HT-29 = test: Antiproliferative activity against human HT-29 cells after 72 hrs by MTT assay; assay type: functional, cell-based
Method in brief: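 HT29 colon cells grown in RPMI 1640 with 10% FBS, 2 mmol/l glutamine, 1 mmol/l pyruvate and penicillin-streptomycin at 37 °C, 5% CO2. Cells seeded at 4000/well and attached for 24 h. Treated 72 h with 1000 to 0.32 µM (5-fold dilutions), final DMSO <0.1%; DMSO vehicle controls. MTT 0.5 mg/ml for 2 h, solubilized in DMSO, A570 read. Run in quadruplicate.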

[1] = Solubility of the compound in RPMI 1640 cell culture medium; assay type: physicochemical
SK-BR-3 = test: Antiproliferative activity against human SKBR3 cells after 72 hrs by MTT assay; assay type: functional, cell-based; conditions: SK-BR-3, 72 h
NCI-H292 = test: Antiproliferative activity against human NCI-H292 cells after 72 hrs by MTT assay; assay type: functional, cell-based; conditions: NCI-H292, 72 h
NCI-H522 = test: Antiproliferative activity against human NCI-H522 cells after 72 hrs by MTT assay; assay type: functional, cell-based; conditions: NCI-H522, 72 h
[2] = Antiproliferative activity against human MDA468 cells after 72 hrs by MTT assay; assay type: functional, cell-based; conditions: MDA-MB-468, 72 h
MCF7 = test: Antiproliferative activity against human MCF7 cells after 72 hrs by MTT assay; assay type: functional, cell-based; conditions: MCF7, 72 h
IMR-90 = test: Cytotoxicity against human IMR90 cells after 72 hrs by MTT assay; assay type: cell-based; conditions: IMR-90, 72 h
Bos taurus [3] = organism: Bos taurus; test: Inhibition of bovine tubulin polymerization at 25 uM using microtubule-associated protein rich tubulin measured for 20 mins by spectrophotometry
Method in brief: (§1)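 Bovine brain MAP-rich tubulin at 2 mg/ml in 80 mM PIPES pH 6.9, 2 mM MgCl2, 0.5 mM EGTA, 5% glycerol. Mixed with compound in DMSO or DMSO control at 37 °C. Polymerization started with GTP (2 µl of 1 mM stock) and followed as absorbance at 340 nm over 20 min.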

Bos taurus [4] = organism: Bos taurus; test: Inhibition of bovine tubulin polymerization using microtubule-associated protein rich tubulin measured for 20 mins by spectrophotometry; method in brief: as §1
Bos taurus [5] = organism: Bos taurus; test: Inhibition of bovine tubulin polymerization at 8 uM using microtubule-associated protein rich tubulin at 10 mins by spectrophotometry relative to control; method in brief: as §1
Bos taurus [6] = organism: Bos taurus; test: Inhibition of bovine tubulin polymerization at 10 uM using microtubule-associated protein rich tubulin at 10 mins by spectrophotometry relative to control; method in brief: as §1
Bos taurus [7] = organism: Bos taurus; test: Induction of bovine tubulin polymerization at 2 uM using microtubule-associated protein rich tubulin measured for 20 mins by spectrophotometry; method in brief: as §1
Bos taurus [8] = organism: Bos taurus; test: Induction of bovine tubulin polymerization at 5 uM using microtubule-associated protein rich tubulin measured for 20 mins by spectrophotometry; method in brief: as §1
[9] = Homo sapiens, HT-29, 72 h, read-out: IC50

| IC50 (HT-29; [9]) [µM] | Structure (SMILES) | further results |
| --- | --- | --- |
| 53 | CCCCCCNC(=O)CC1=C(C)/C(=C/c2ccc([S+](C)[O-])cc2)c2ccc(F)cc21 (stereo not drawn) |  |
|  | COc1ccc2c(c1)c(CC(=O)NCCN1CCOCC1)c(C)n2C(=O)c1ccc(OC)c(OC)c1 | IC50 (HT-29; ht-29): ND(Insoluble); solubility [1]: Insoluble |
|  | COc1ccc2c(c1)c(CC(=O)NCCN1CCOCC1)c(C)n2C(=O)c1ccc(Br)cc1 | IC50 (HT-29; ht-29): ND(Insoluble); solubility [1]: Insoluble |
| 271 | CC1=C(CC(=O)NCCN(C)C)c2cc(F)ccc2/C1=C\c1ccc2ccccc2c1 |  |
| 140 | COc1cc(/C=C2/C(C)=C(CC(=O)NCCN(C)C)c3cc(F)ccc32)cc(OC)c1OC |  |
|  | COc1ccc2c(c1)c(CC(=O)NCc1ccc(CNC(=O)Cc3c(C)n(C(=O)c4ccc(Cl)cc4)c4ccc(OC)cc34)cc1)c(C)n2C(=O)c1ccc(Cl)cc1 | IC50 (HT-29; ht-29): ND(Insoluble); solubility [1]: Insoluble |
| 1730 | CC1=C(CC(=O)O)c2cc(F)ccc2/C1=C\c1ccc([S+](C)[O-])cc1 (stereo not drawn) [SULINDAC] |  |
| 110 | COc1ccc2c(c1)c(CC(=O)NCCCCCNC(=O)Cc1c(C)n(C(=O)c3ccc(Cl)cc3)c3ccc(OC)cc13)c(C)n2C(=O)c1ccc(Cl)cc1 |  |
| 1190 | COc1cccc(NC(=O)Cc2c(C)n(C(=O)c3ccc(Cl)cc3)c3ccc(OC)cc23)c1 |  |
| 47 | CC1=C(CC(=O)NCCN(C)C)c2cc(F)ccc2/C1=C\c1ccc([S+](C)[O-])cc1 (stereo not drawn) |  |
| 44 | COc1ccc2c(c1)c(CC(=O)NCCN(C)C)c(C)n2C(=O)c1ccc(OC)c(OC)c1 |  |
| 124 | CCCCNC(=O)CC1=C(C)/C(=C/c2ccc([S+](C)[O-])cc2)c2ccc(F)cc21 (stereo not drawn) |  |
| 13.5 | COc1ccc2c(c1)c(CC(=O)NCCN(C)C)c(C)n2C(=O)c1ccc(Br)cc1 | IC50 (SK-BR-3): 4.81 µM; IC50 (NCI-H292): 3.47 µM; IC50 (NCI-H522): 10.6 µM; IC50 [2]: 2.91 µM; IC50 (MCF7): 9.53 µM; IC50 (IMR-90): 41.7 µM; inhibition (Bos taurus [3]): Active |
| 2580 | CC1=C(CC(=O)Nc2ccc(C#N)cc2)c2cc(F)ccc2/C1=C\c1ccc([S+](C)[O-])cc1 (stereo not drawn) |  |
| 11.3 | CSc1ccc(/C=C2/C(C)=C(CC(=O)NCCN(C)C)c3cc(F)ccc32)cc1 |  |
| 307 | CCCCCCCCNC(=O)CC1=C(C)/C(=C/c2ccc([S+](C)[O-])cc2)c2ccc(F)cc21 (stereo not drawn) |  |
| 277 | COc1ccc2c(c1)c(CC(=O)NCCN1CCCCC1)c(C)n2C(=O)c1ccc(Cl)cc1 |  |
| 465 | CC1=C(CC(=O)NCCCN(C)C)c2cc(F)ccc2/C1=C\c1ccc([S+](C)[O-])cc1 (stereo not drawn) |  |
| 68 | COc1ccc2c(c1)c(CC(=O)Nc1ccc(Cl)cc1)c(C)n2C(=O)c1ccc(Cl)cc1 |  |
| 38 | COc1ccc2c(c1)c(CC(=O)NCCN1CCCC1)c(C)n2C(=O)c1ccc(Cl)cc1 |  |

| IC50 (HT-29; [9]) [µM] | Structure (SMILES) | further results |
| --- | --- | --- |
| 29 | COc1ccc2c(c1)c(CC(=O)NCCN(C)C)c(C)n2C(=O)c1ccc2ccccc2c1 |  |
| 170 | COc1ccc2c(c1)c(CC(=O)NCCN(C)C)c(C)n2C(=O)c1ccc(Cl)cc1 |  |
| 17.8 | COc1ccc(C(=O)n2c(C)c(CC(=O)NCCN(C)C)c3cc(OC)ccc32)cc1 |  |
| 1120 | COc1ccc2c(c1)c(CC(=O)Nc1ccccc1OC)c(C)n2C(=O)c1ccc(Cl)cc1 |  |
| 34 | COc1ccc2c(c1)c(CC(=O)NCCN1CCCC1)c(C)n2C(=O)c1cc(OC)c(OC)c(OC)c1 |  |
| 2.7 | COc1ccc2c(c1)c(CC(=O)NCCN(C)C)c(C)n2C(=O)c1cc(OC)c(OC)c(OC)c1 | IC50 (SK-BR-3): 4.63 µM; IC50 (NCI-H292): 0.51 µM; IC50 (NCI-H522): 3 µM; IC50 [2]: 2.87 µM; IC50 (MCF7): 0.9 µM; IC50 (IMR-90): 17.2 µM; inhibition (Bos taurus [3]): Active; inhibition (Bos taurus [4]): Dose-dependent effect; inhibition (Bos taurus [5]): 20%; inhibition (Bos taurus [6]): 56%; Activity (Bos taurus [7]): Active; Activity (Bos taurus [8]): Active |
| 20 | CC1=C(CC(=O)NCCN(C)C)c2cc(F)ccc2/C1=C\c1ccc(Br)cc1 |  |
| 20 | COc1ccc(/C=C2/C(C)=C(CC(=O)NCCN(C)C)c3cc(F)ccc32)cc1 |  |
| 7.7 | COc1ccc2c(c1)c(CC(=O)NCCN(C)C)c(C)n2S(=O)(=O)c1ccccc1 | IC50 (SK-BR-3): 6.39 µM; IC50 (NCI-H292): 4.85 µM; IC50 (NCI-H522): 14.1 µM; IC50 [2]: 15.9 µM; IC50 (MCF7): 4.88 µM; IC50 (IMR-90): 18.7 µM; inhibition (Bos taurus [3]): Active |
| 611 | COc1ccc2c(c1)c(CC(=O)NCCN1CCOCC1)c(C)n2C(=O)c1cc(OC)c(OC)c(OC)c1 |  |
| 1330 | CCCCCCNC(=O)Cc1c(C)n(C(=O)c2ccc(Cl)cc2)c2ccc(OC)cc12 |  |
| 52 | CC1=C(CC(=O)NCCN2CCCC2)c2cc(F)ccc2/C1=C\c1ccc([S+](C)[O-])cc1 (stereo not drawn) |  |
| 12.4 | CC1=C(CC(=O)NCCN(C)C)c2cc(F)ccc2/C1=C\c1ccc(Cl)cc1 |  |
| 2540 | COc1ccc(NC(=O)CC2=C(C)/C(=C/c3ccc([S+](C)[O-])cc3)c3ccc(F)cc32)cc1 (stereo not drawn) |  |
| 1430 | CC1=C(CC(=O)NCCC(C)C)c2cc(F)ccc2/C1=C\c1ccc([S+](C)[O-])cc1 (stereo not drawn) |  |
| 1050 | COc1ccc2c(c1)c(CC(=O)O)c(C)n2C(=O)c1ccc(Cl)cc1 [INDOMETHACIN] |  |
| 1700 | CC1=C(CC(=O)Nc2ccc(Cl)cc2)c2cc(F)ccc2/C1=C\c1ccc([S+](C)[O-])cc1 (stereo not drawn) |  |
| 52 | COc1ccc2c(c1)c(CC(=O)Nc1ccc(I)cc1)c(C)n2C(=O)c1ccc(Cl)cc1 |  |
| 2140 | CCCCCC(C)NC(=O)CC1=C(C)/C(=C/c2ccc([S+](C)[O-])cc2)c2ccc(F)cc21 (stereo not drawn) |  |
